Source: PubChem
SR-BI uptake up: enhances SR-BI lipid uptake from DiI-HDL. CHO ldlA[mSR-BI] cells, DiI-HDL uptake fluorescence, 3 h; 100 = double the neutral-control signal. activation, % at 12.5 µM. 0.096% of 320,000 active;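 active means mean replicate activation of at least 60% and every replicate at or above 60%; inconclusive means mean or all-replicate condition met, but not both; inactive means mean below 60% and not all replicates reaching 60%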
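system = CHO ldlA[mSR-BI] cells, LDL receptor-null, SR-BI overexpressing | medium = Ham's F12 with 0.5% BSA, HEPES 25 mM, pH 7.4 | probe or stimulus = DiI-HDL 10 µg/mL | compound dosing = single-point compound dose | incubation = compound exposure 3 h, 37 °C | technique = DiI fluorescence, bottom read | read-out = cell-associated DiI fluorescence as measure of HDL uptake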
dFosB act: enhances mouse delta FosB homodimer DNA binding | P13346 | purified delta FosB, TAMRA-CDK5 oligo fluorescence polarization; percent of positive-control signal above neutral wells | activation, % at 25 µM | 0.99% of 340,000 active;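 active means mean activation above about 17%, with every replicate also reaching it, limit read from the data, passing the limit was not always enough; inconclusive means only one of the two conditions met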
CAL PDZ FP-1: inhibitors of human CAL PDZ peptide binding; Q9HD26; purified CAL PDZ, TMR-peptide fluorescence polarization, 1 h; inhibition, % at 24.9 µM; 0.92% of 300,000 active;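 active means mean inhibition of at least 30% with at least half of replicates also reaching 30%; inconclusive means no clear call, values can overlap the other calls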
CAL PDZ FP-2: inhibitors of human CAL PDZ peptide binding; 0.02% of 330,000 active; AID 504414; Q9HD26; inhibition, % at 20 µM; purified CAL PDZ, TMR-peptide fluorescence polarization, 1 h;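 active means highest replicate inhibition of at least 40%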
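Test system: purified CerCALP PDZ construct; Compound dosing: one concentration, 20 µM compound; Also added: TMR-labelled reporter peptide T*-PRC34 bound in PDZ groove; Read-out: inhibition from polarization loss; Controls: unlabelled peptide and DMSO controls; Signal: FP readout, S and P plane fluorescence; Incubation: 1 h at RT.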
SR-BI DiI inh: mouse SR-BI HDL lipid transfer inhibition; ldlA[mSR-BI] CHO cells, DiI-HDL uptake fluorescence, 3 h; inhibition, % at 12.5 µM; 0.96% of 320,000 active;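 active means mean replicate inhibition of at least 70% and a set share of replicates each scoring 70 or more; inconclusive means meets just one of the two criteria; inactive means fails both criteria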
Target sequence (Q61009 whole entry, looked up): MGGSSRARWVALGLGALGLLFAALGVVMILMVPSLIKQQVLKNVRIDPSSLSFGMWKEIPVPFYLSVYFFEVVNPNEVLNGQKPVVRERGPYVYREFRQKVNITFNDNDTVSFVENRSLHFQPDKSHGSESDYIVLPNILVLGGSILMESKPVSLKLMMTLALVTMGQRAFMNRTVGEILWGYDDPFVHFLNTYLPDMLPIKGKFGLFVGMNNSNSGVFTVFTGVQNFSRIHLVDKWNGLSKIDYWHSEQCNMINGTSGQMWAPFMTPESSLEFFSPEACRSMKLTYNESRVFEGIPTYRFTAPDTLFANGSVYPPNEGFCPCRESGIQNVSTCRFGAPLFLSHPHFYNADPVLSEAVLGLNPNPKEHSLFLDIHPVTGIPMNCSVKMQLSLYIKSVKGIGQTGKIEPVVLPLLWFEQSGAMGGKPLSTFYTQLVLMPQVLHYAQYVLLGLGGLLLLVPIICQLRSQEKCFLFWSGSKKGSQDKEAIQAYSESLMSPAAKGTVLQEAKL
A number is an active result; i = inactive; ? = inconclusive; nt = no result shown. Shown are actives, neighbours in structure and some others; about 2.8% of the full set was active somewhere.

SMILES	SR-BI uptake up	dFosB act	CAL PDZ FP-1	CAL PDZ FP-2	SR-BI DiI inh
CC1(C)Cc2c(sc(NC(=O)c3ccc(C(=O)c4ccccc4)cc3)c2C(N)=O)C(C)(C)N1	i	44	i	i	i
Cc1nn(CC(=O)NCCc2ccccc2)c(=O)c2cccn12	nt	i	46	i	i
Brc1ccc(Br)c2cnccc12	i	i	i	i	i
CCOc1ccc(C(=O)NCC(=O)OCc2cc(C(C)=O)ccc2OC)cc1	i	i	i	i	71
Oc1cccc(Nc2nc(-c3ccccc3)nc3ccccc23)c1	i	i	i	i	72
Cc1ccccc1C(=O)Nc1cccc(C(=O)N/N=C/c2ccccn2)c1	i	i	i	i	i
COc1ccccc1Nc1nc(-c2ccc3c(c2)NC(=O)CO3)cs1	i	i	i	i	78
C/C(=N\NC(N)=S)C1C2C3CC4C5CC(C42)C1C53 (centres undefined)	i	i	i	i	83
COc1ccc(N(C(=O)c2csnn2)C(C(=O)NC2CCCC2)c2cccs2)cc1 (centres undefined)	i	i	44	i	i
COc1cc(NC(=O)c2ccc(N3CCCC3=O)cc2)cc(OC)c1	i	i	i	i	i
COc1cccc(C(=O)OCC(=O)Nc2ccc3c(c2)OCCO3)c1	i	i	i	i	i
CCOc1ccc(C(=O)Nc2nnc(NC(=S)Nc3ccccc3)s2)cc1	i	i	i	i	85
COc1ccc([N+](=O)[O-])cc1NC(=O)c1ccc(-n2nc(C)cc2C)cc1	i	i	i	i	90.1
CCCC(O)(c1ccc(OC)cc1)C(CN1CCOCC1)c1ccc(Cl)cc1 (centres undefined)	i	i	i	i	i
C[N+](C)(CC#N)C/C=C\c1ccccc1	i	i	76	i	i
Cc1nc2c(ncn2-c2ccccc2)c(=O)n1NC(=O)CN1CCOCC1	i	i	i	i	i
CC(C)CN(C(=O)CSc1nnc(-c2cccs2)n1N)c1c(N)n(Cc2ccccc2)c(=O)[nH]c1=O	i	i	i	i	i
CC(=O)Nc1ccc(Nc2nc(-c3sc(C)nc3C)cs2)cc1	i	i	i	i	74
Nc1ccccc1S(=O)(=O)NCCCCc1ccccc1	i	i	i	i	i
C/C(=N\NC(=O)Cn1nc(C)c([N+](=O)[O-])c1C)c1ccco1	i	i	nt	i	i
NC(=S)N=Nc1c(O)n(Cc2ccccc2)c2ccccc12	i	i	i	i	i
CCOC(=O)C1CCN(C(=O)c2ccc(OCC(=O)Nc3ccc(OCC)cc3)c(OC)c2)CC1	i	i	i	i	83
CCCNc1nc2c(c(=O)[nH]c(=O)n2C)n1Cc1cccc(Br)c1	i	i	36	nt	i
O=C(NC(=S)Nc1ccc(CN2CCOCC2)cc1)c1ccc(-c2cccc(Cl)c2)o1	i	i	i	i	i
NS(=O)(=O)c1ccc(NC(=O)c2ccc(-c3ccccc3)cc2)cc1	i	i	i	i	i
SMILES	SR-BI uptake up	dFosB act	CAL PDZ FP-1	CAL PDZ FP-2	SR-BI DiI inh
CCOC(=O)c1c(NC(=O)c2c(-c3ccccc3)noc2C)sc(C)c1-c1ccccc1	i	i	i	i	75
CC(NCC(O)COCCC12CC3CC(CC(C3)C1)C2)c1ccccc1 (centres undefined)	i	i	i	i	i
CCOC(=O)Nc1ccc2c(c1)C(=NNC(N)=S)c1ccccc1-2	i	i	nt	i	83
Cc1ccc2oc(-c3cccc(NC(=O)c4ccccn4)c3)nc2c1	i	i	i	i	i
COCCCNC(=O)Cc1ccc(S(=O)(=O)N2CCOCC2)s1	i	i	43	i	i
COc1ccc2nc3oc(C(=O)NCc4cccs4)cc3cc2c1	i	60	i	i	i
Cn1cc(C(=O)c2ccc(Cl)cc2Cl)cc1C(=O)N/N=C(\N)COc1ccc(Cl)cc1	nt	i	i	i	nt
CCN(CC)S(=O)(=O)c1ccc(S(=O)(=O)NCC2CCCO2)cc1 (centres undefined)	i	i	i	i	i
CCOc1cc(C(C(=O)NCC2CCCO2)N(C(=O)Cn2nnc3ccccc32)c2ccccc2C)ccc1O (centres undefined)	i	i	50	i	i
Cc1c(Cl)cccc1NC(=O)CSC(C)c1nc2ccccc2c(=O)[nH]1 (centres undefined)	nt	41	nt	i	i
Cc1sc2ncnc(N/N=C/c3ccccc3O)c2c1C	i	i	nt	i	116
Cc1ccc(SCC(=O)Nc2ccc3c(c2)C(=O)NC3=O)cc1	i	i	i	i	i
O=Cc1ccc(OCc2ccc3c(c2)OCO3)cc1	i	i	i	i	i
C/C(CCc1ccc2c(c1)OCO2)=N\N=C1\NC(=O)CC(C(=O)Nc2ccccc2F)S1 (centres undefined)	i	i	i	i	73
COC(=O)c1ccc(C(=O)OC)c(NC(=O)C(C)(C)C)c1	i	i	i	i	i
N=C1/C(=C\c2ccc(-c3ccc(C(=O)O)cc3)o2)C(=O)N=C2SC=C(c3ccccc3)N12	i	i	78	i	i
O=C(O)CC(NC(=O)/C(=C/c1ccccc1)NC(=O)c1ccccc1)c1ccccc1 (centres undefined)	i	i	i	i	i
CNc1nc(-c2ccc3c(c2)CCN3C(=O)c2cccc(F)c2)cs1	nt	i	i	i	nt
COc1ccc(/C=N/n2c(=O)[nH]c3c([nH]c4ccc(C)cc43)c2=O)cc1CN1CCOCC1	i	i	nt	i	i
O=C(Cn1c(O)c(/C=C2\C=Nc3ccccc32)sc1=O)Nc1ccc2c(c1)OCO2	i	36	i	i	i
Cc1ccc(/C=N/NC(=O)c2cc(-c3ccc(C)o3)[nH]n2)cc1	nt	i	i	i	nt
C=CCNC(=S)NCc1ccccc1OC	i	i	70	i	i
CCOc1ccccc1NC(=O)C1CCCN1C(=O)c1cccs1 (centres undefined)	87	i	i	i	i
COc1ccc(CN2C(=O)c3cccnc3C2=O)cc1S(=O)(=O)N(C)c1cccc(C)c1	i	i	47	i	i
CCOC(=O)C(C)(C)Oc1ccc(Cl)cc1	i	i	i	i	i
SMILES	SR-BI uptake up	dFosB act	CAL PDZ FP-1	CAL PDZ FP-2	SR-BI DiI inh
COc1cccc(/C=C/C(=O)OCC(=O)NC(=O)NC2CCCCC2)c1	i	i	i	i	i
CCN(CC)CC(=O)Nc1ccc2c(c1)Nc1ccccc1CC2	i	i	i	nt	82
CC1(C)Cc2c(cnn2-c2ccc(F)cc2)C(NC(=O)CCc2ccncc2)C1 (centres undefined)	i	i	i	i	i
CCOc1ccccc1Nc1nnc(SCC(=O)Nc2nc(-c3ccc(OC)cc3)cs2)s1	i	i	i	i	76
COC(=O)c1cc(NC(=O)c2cc(-c3ccc(OC)cc3)oc2C(F)(F)F)ccc1N1CCOCC1	i	i	i	i	86
CCc1cccc(NC(=O)c2ccc3c(=O)n4c(nc3c2)CCCCC4)c1	i	i	i	i	i
COc1cc(NC(=O)c2ccc(F)cc2)c(OC)cc1Cl	i	i	i	i	i
